Assay results published in ChEMBL document CHEMBL2163259, “ADME-guided design and synthesis of aryloxanyl pyrazolone derivatives to block mutant superoxide dismutase 1 (SOD1) cytotoxicity and protein aggregation: potential application for the treatment of amyotrophic lateral sclerosis” (J Med Chem, 2012).
Values after ≈ are worked out from the molar mass of the structure shown. Each block holds one compound with its values, some of them ahead of it. Active and inactive are the calls of the source.

What was measured:
Mus musculus [1] = test: Neuroprotective activity in SOD1 G93A mutant B6SJL mouse ALS model assessed as extension in life span at 22 mg/kg; assay type: functional
Mus musculus [2] = test: Neuroprotective activity in SOD1 G93A mutant B6SJL mouse ALS model assessed as extension of life span at 16 mg/kg; assay type: functional
[3] = Drug metabolism in rat liver microsomes at 15 uM after 20 mins in presence of NADPH; assay type: ADME, Microsome; conditions: read-out: Drug metabolism
How it was run: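 Rat liver microsomes (1 mg/mL protein) in PBS pH 7.4 with NADPH-regenerating system (1.3 mM NADP+, 3.3 mM glucose-6-phosphate, 0.4 U/mL G6PDH, 3.3 mM MgCl2). Compound at 15 μM, 37 °C for 0 and 20 min. HPLC on C18 (acetonitrile/water 25/75, 0.1% TFA). Peak-area response ratio to internal standard, normalised to t = 0.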

[4] = system: Superoxide dismutase [Cu-Zn] (Homo sapiens), P00441 [G94A]; test: Inhibition of SOD1 G93A mutant aggregation-induced cytotoxicity in rat PC12 cells assessed as cell viability incubated for 24 hrs and measured 72 hrs post compound dose by cytotoxicity protection assay; assay type: cell-based; conditions: PC-12
How it was run: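 PC12 cells expressing G93A SOD1-YFP fusion seeded 15000 cells/well, grown 24 h before dosing. 12-point dose response, top 32 μM, twofold dilutions. After 24 h, MG132 added (100 nM final). Viability measured 48 h later with Calcein-AM (1 μM final, 20 min, room temperature) fluorescence. EC50 derived from dose-response.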

[5] = Aqueous solubility of the compound in PBS after 16 hrs; assay type: physicochemical
Caco-2 [6] = test: (§1) Apparent permeability from basolateral to apical side in human Caco2 cells; assay type: ADME, cell-based
[7] = Half life in human microsomes at 5 uM incubated for 1 hr at 37 degC in presence of NADPH; assay type: ADME, Microsome
[8] = Half life in mouse microsomes at 5 uM incubated for 1 hr at 37 degC in presence of NADPH; assay type: ADME, Microsome
[9] = Aqueous solubility of the compound in PBS after 45 mins; assay type: physicochemical
Caco-2 [10] = test: (§2) Apparent permeability from apical to basolateral side in human Caco2 cells; assay type: ADME, cell-based
[11] = Efflux ratio of permeability from basolateral to apical side over apical to basolateral side in human Caco2 cells; assay type: ADME, cell-based; conditions: Caco-2
[12] = Intrinsic clearance in mouse microsomes at 5 uM incubated for 1 hr at 37 degC in presence of NADPH; assay type: ADME, Microsome
[13] = Intrinsic clearance in human microsomes at 5 uM incubated for 1 hr at 37 degC in presence of NADPH; assay type: ADME, Microsome
[14] = as §1; assay type: ADME, cell-based; conditions: Caco-2
Cerebral cortex neuron = test: Cytoprotection in rat Primary cortical neurons incubated for 24 hrs and measured 72 hrs post compound dose by cytotoxicity protection assay; assay type: functional, cell-based
How it was run: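 Primary cortical neurons from E18 Sprague-Dawley or Fischer 344 rat brain, dissociated with papain (2 mg/mL, 30 min, 37 °C), plated on poly-D-lysine at 20,000 cells/well, cultured 5 days (~90% neurons). Six-point dose response from 100 μM top, roughly one-third dilutions; 24 h pre-incubation, then MG132 100 nM. Viability read 48 h later by Calcein-AM (1 μM, 20 min, RT) fluorescence. Active = viability ≥5 SD above MG132 controls.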

[15] = as §2; assay type: ADME, cell-based; conditions: Caco-2
[16] = Intrinsic clearance in human microsomes at 5 uM incubated for 1 hr at 37 degC in absence of NADPH; assay type: ADME, Microsome
Liver microsomes [17] = test: Drug metabolism in rat liver microsomes assessed as sulfoxide metabolite formation at 15 uM incubated for 5 to 60 mins in presence of NADPH by HPLC analysis; assay type: ADME, Microsome
How it was run: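 Substrate (15 μM) incubated at 37 °C with rat liver microsomes plus NADPH-regenerating system for 0–60 min. Reaction stopped with acetonitrile, chilled at −78 °C, centrifuged. Supernatant run on isocratic HPLC (acetonitrile/water 25/75, 0.1% TFA). Sulfoxide identified against synthetic sulfoxide and sulfone standards (10 μM) by retention time.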

Liver microsomes [18] = test: Drug metabolism in rat liver microsomes assessed as sulfoxide metabolite formation at 5 uM incubated for 10 to 60 mins in presence of NADPH by HPLC analysis LC/MS/MS analysis; assay type: ADME, Microsome
How it was run: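 Duplicate incubations at 5 μM with or without rat liver microsomes, with and without NADPH, for 0, 10, 20, 40 and 60 min. Protein precipitated with acetonitrile containing internal standard. Supernatant analysed by LC/MS/MS (C18, acetonitrile-water gradient, ESI, MRM). Controls lacked microsomes or compound.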

Superoxide dismutase [Cu-Zn] (Homo sapiens), P00441 [G94A], sequence (P00441 whole entry G94A, the tested form may be a part): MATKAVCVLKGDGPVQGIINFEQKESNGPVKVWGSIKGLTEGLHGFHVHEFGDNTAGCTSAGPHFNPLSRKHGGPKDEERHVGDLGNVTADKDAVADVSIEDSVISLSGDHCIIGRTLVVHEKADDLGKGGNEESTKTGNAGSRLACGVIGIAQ

SMILES: Nc1nc2ccc(OC(F)(F)F)cc2s1 [RILUZOLE]
- Activity (Mus musculus [1]): 11%
- Activity (Mus musculus [2]): 7.5%

- metabolised at 20 min, 15 µM [3]: 41%
SMILES: Cc1cc(-c2ccccc2)nnc1NCCN1CCOCC1 [MINAPRINE]

SMILES: O=c1cc(CS(=O)(=O)c2ccc(Cl)cc2)[nH][nH]1
- Activity [4]: 100%

SMILES: O=c1cc(COc2cccc(-c3ccccc3)c2)[nH][nH]1
- Activity [4]: 100%

SMILES: Cc1cc(S(=O)(=O)Cc2cc(=O)[nH][nH]2)c(C)cc1Cl
- Activity [4]: 100%

SMILES: Cc1cc([S+]([O-])Cc2cc(=O)[nH][nH]2)c(C)cc1Cl (stereo not drawn)
- Activity [4]: 100%

SMILES: CCc1cccc(OCc2cc(=O)[nH][nH]2)c1
- Activity [4]: 100%

SMILES: O=c1cc(COc2cc(-c3ccccc3)cc(-c3ccccc3)c2)[nH][nH]1
- Activity [4]: 100%

- solubility ([5]; buffer, 16 h): 250 µM (≈ 56.2 µg/mL)
- Papp (Caco-2 [6]): 28 ×10⁻⁶ cm/s
- t1/2 ([7]; 1 h, 5 µM): 2.32 h
- t1/2 ([8]; 1 h, 5 µM): 2.38 h
- solubility ([9]; buffer, 0.75 h): 250 µM (≈ 56.2 µg/mL)
- Papp (Caco-2 [10]): 43 ×10⁻⁶ cm/s
- efflux ratio [11]: 0.6
SMILES: O=c1cc(COc2ccc(Cl)cc2)[nH][nH]1
- Activity [4]: 100%

- solubility at 16 h ([5]; PBS): ≥ 500 µM
- CLint scaled at 5 µM [12]: 15.3 mL/min/kg
- CLint scaled at 5 µM [13]: 4.5 mL/min/kg
- Papp B→A [14]: 4.4 ×10⁻⁶ cm/s
- half-life at 5 µM [7]: > 1 h
- half-life at 5 µM [8]: > 1 h
- solubility at 0.75 h ([9]; PBS): ≥ 500 µM
- Papp A→B [15]: 27 ×10⁻⁶ cm/s
- CLint scaled at 5 µM [16]: 1.3 mL/min/kg
- efflux ratio [11]: 0.2
SMILES: O=c1cc(CS(=O)(=O)c2cc(Cl)cc(Cl)c2)[nH][nH]1
- Activity [4]: 100%
- Activity (Cerebral cortex neuron): Active

SMILES: O=c1cc(CSc2cc(Cl)cc(Cl)c2)[nH][nH]1
- Activity [4]: 100%

SMILES: O=c1cc(COc2cc(F)cc(F)c2)[nH][nH]1
- Activity [4]: 100%

SMILES: O=c1cc(C[S+]([O-])c2ccc(Cl)cc2)[nH][nH]1 (stereo not drawn)
- Activity [4]: 35%

SMILES: O=c1cc(CSc2c(Cl)cccc2Cl)[nH][nH]1
- Activity [4]: 100%
- Activity (Cerebral cortex neuron): Active

SMILES: CCc1ccc(OCc2cc(=O)[nH][nH]2)cc1
- Activity [4]: 100%

SMILES: O=c1cc(COc2cc(C(F)(F)F)cc(C(F)(F)F)c2)[nH][nH]1
- Activity [4]: 100%

SMILES: CC(C)(C)c1cccc(OCc2cc(=O)[nH][nH]2)c1
- Activity [4]: 100%

- Drug metabolism (Liver microsomes [17]): Active
- Drug metabolism (Liver microsomes [18]): Active
- metabolised at 20 min, 15 µM [3]: 88%
SMILES: O=c1cc(CSc2ccc(Cl)cc2)[nH][nH]1
- Activity [4]: 100%

SMILES: O=c1cc(COc2cccc(Br)c2)[nH][nH]1
- Activity [4]: 100%

SMILES: O=c1cc(COc2cc(Br)cc(Br)c2)[nH][nH]1
- Activity [4]: 100%
